The subject of data set [1] is Human immunodeficiency virus 1. Description: Antiviral activity against HIV1 at 10 uM by luciferase assay. Format: functional. Particulars: for inhibition at 10 µM: Human immunodeficiency virus 1. Put shortly:
(§1)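 Pseudotyped HIV-1 assay: drug was serially diluted from 10 µM down to 0.1 nM and tested against 100 TCID50 of HIV ADA infecting TZM CD4+ CCR5+ cells. Infection was read on day 3 post-infection as reporter luciferase activity using a commercial kit, and results are given as percent inhibition. Controls were infected cells without drug, a pseudovirus with a non-specific envelope, and an RT inhibitor.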

The test system of data set [2] is Vero. Description: Cytotoxicity against african green monkey Vero cells at 1.0 uM. Format: cell-based. The following applies: chlorocebus sabaeus. Put shortly: (§2)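 Microtiter cytotoxicity assay run in parallel on Vero and TZM CD4+ CCR5+ cells. Serially diluted drug was applied, and viability was measured with a commercial cell viability assay. Values are reported as percent reduction in cell viability.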

Data set [3] deals with Human immunodeficiency virus 1. The experiment in a line: Antiviral activity against HIV1 at 1.0 uM by luciferase assay. The format is functional. The following applies: for inhibition at 1 µM: Human immunodeficiency virus 1. A digest of the protocol: as §1
For data set [4], the system named is Vero. The experiment in a line: Cytotoxicity against african green monkey Vero cells at 10 uM. Format: cell-based. The following applies: chlorocebus sabaeus. A digest of the protocol: as §2
The subject of data set [5] is Mycobacterium tuberculosis. Description: Antimicrobial activity against Mycobacterium tuberculosis. The format is functional.

The structures appear in SMILES notation. Values after ≈ are worked out from the molar mass of the structure shown.

As a reminder, the inhibition is the percentage by which the read-out fell short of the control. As for `CCCc1cc(=O)oc2c3c(c4c(c12)OC(C)(C)C=C4)O[C@@H](C)C[C@H]3O` [(-)-11-DEMETHYL CALANOLIDE A], at 10 µM the inhibition in data set [1] was 0%. The Activity with Vero [2] and in the data set on Vero [4] was 0% in each case. The inhibition at 1 µM in data set [3] stood at 0%.
`Cc1cc(=O)oc2c3c(c4c(c12)OC(C)(C)C=C4)O[C@H](C)[C@@H](C)[C@@H]3O` [(+)-CORDATOLIDE A] came in with an inhibition at 10 µM in data set [1] of 85%. Further, the Activity with Vero [2] and with Vero [4] was 0% throughout. The compound further came in with an inhibition at 1 µM in data set [3] of 44%.
One may read the Inhibition as how much of the control response was suppressed. Compound `CCCc1cc(=O)oc2c3c(c4c(c12)OC(C)(C)C=C4)O[C@H](C)[C@@H](C)[C@@H]3O` (racemic) [CALANOLIDE A] gave an inhibition at 10 µM in data set [1] of 97%. The Activity in the data set on Vero [2] and with Vero [4] was 0% each time. Further, the Inhibition in data set [3] amounted to 81%.
With `Cc1cc(=O)oc2c3c(c4c(c12)OC(C)(C)C=C4)O[C@@H](C)[C@H](C)[C@H]3O` [(-)-CORDATOLIDE A], 10 µM produced 0% inhibition in data set [1]. Moreover, the Activity with Vero [2] and with Vero [4] was 0% in each case. Moreover, the inhibition at 1 µM in data set [3] turned out to be 0%.
As to `CCCc1cc(=O)oc2c3c(c4c(c12)OC(C)(C)C=C4)O[C@H](C)C[C@@H]3O` [(+)-11-DEMETHYL CALANOLIDE A], 10 µM produced 98% inhibition in data set [1]. Besides, the Activity in the data set with Vero [2] came to 0%; in the data set with Vero [4], 54%. The same compound showed an inhibition at 1 µM in data set [3] of 75%.
As to `Cc1cc(=O)oc2c3c(c4c(c12)OC(C)(C)C=C4)O[C@H](C)C[C@@H]3O` [(+)-11-DEMETHYL CORDATOLIDE A], in data set [1], at 10 µM the inhibition was 0%. The Activity in the data set on Vero [2] and in the data set on Vero [4] was 0% throughout. Moreover, testing at 1 µM in data set [3] gave an inhibition of 0%.
Turning to `Cc1cc(=O)oc2c3c(c4c(c12)OC(C)(C)C=C4)O[C@@H](C)C[C@H]3O` [(-)-11-DEMETHYL CORDATOLIDE A], the inhibition at 10 µM in data set [1] came to 0%. The Activity in the data set on Vero [2] and with Vero [4] was 0% throughout. In data set [3], this compound returned an inhibition at 1 µM of 0%.
In turn, `CCCc1cc(=O)oc2c3c(c4c(c12)OC(C)(C)C=C4)O[C@@H](C)[C@H](C)[C@H]3O` [(-)-CALANOLIDE A] yielded an inhibition at 10 µM in data set [1] of 97%. Besides, the Activity in the data set with Vero [2] and with Vero [4] was 0% in each case. In addition, in data set [3], at 1 µM the inhibition was 67%.
The term MIC denotes the lowest concentration that inhibits growth of the organism. Regarding `CCCc1cc(=O)oc2c3c(c4c(c12)OC(C)(C)C=C4)O[C@H](C)[C@@H](C)[C@@H]3O` [CALANOLIDE A], the Inhibition in data set [1] is listed as 98%. For the same compound, the Activity in the data set on Vero [2] worked out at 1%; with Vero [4], 6%. In addition, in data set [3], the inhibition at 1 µM is 86%. For the same compound, the MIC in data set [5] worked out at 3.13 µg/mL (≈ 8.45 µM).

The record behind these values is ChEMBL document CHEMBL1142352, “Chemical resolution of +/- -calanolide A, +/- -cordatolide A and their 11-demethyl analogues” (Bioorg Med Chem Lett, 2008).
